# Results as given in ChEMBL document CHEMBL1828552, “Synthesis and studies of novel 2-(4-cyano-3-trifluoromethylphenyl amino)-4-(quinoline-4-yloxy)-6-(piperazinyl/piperidinyl)-s-triazines as potential antimicrobial, antimycobacterial and anticancer agents” (2011).
# How the values were obtained:
# [1] = system: Pseudomonas aeruginosa; test: Antibacterial activity against 10^5 CFU/mL Pseudomonas aeruginosa MTCC 741 after 24 hrs by agar streak dilution method; format: functional; settings: MTCC 741, 24 h
# Outline: (§1)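 Agar streak dilution. Stock 100 µg/mL in DMSO; graded amounts were mixed into molten nutrient agar and poured at 4–5 mm depth. Plates carried serial dilutions over […]. About 10⁵ CFU/mL of each bacterium was applied, and plates were incubated at 37 ± 1 °C for 24 h. MIC was read from the dilution series.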
# [2] = system: Shigella flexneri; test: Antibacterial activity against 10^5 CFU/mL Shigella flexneri MTCC 1457 after 24 hrs by disc diffusion technique; format: functional
# Outline: (§2)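 Disc diffusion on Mueller–Hinton agar poured 5 mm deep. The surface was swabbed with a 10⁵ CFU/mL […] suspension. Filter-paper discs 6.25 mm in diameter were soaked in compound in DMSO and placed on the agar. Plates were incubated 24 h at 37 ± 1 °C, and the inhibition zone was measured in mm. A DMSO disc served as blank.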
# [3] = system: Aspergillus fumigatus; test: Antifungal activity against 10^5 CFU/mL Aspergillus fumigatus MTCC 343 after 48 hrs by agar streak dilution method; format: functional; settings: MTCC 343, 48 h
# Outline: (§3)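 Agar streak dilution for fungi. Stock 100 µg/mL in DMSO; graded amounts were mixed into molten Sabouraud dextrose agar and poured at 4–5 mm depth. Serial dilutions ran over […]. About 10⁵ CFU/mL inoculum was applied, with incubation at 37 ± 1 °C for 48 h. MIC was read from the dilution series.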
# [4] = system: Shigella flexneri; test: Antibacterial activity against 10^5 CFU/mL Shigella flexneri MTCC 1457 after 24 hrs by agar streak dilution method; format: functional; settings: MTCC 1457, 24 h; outline: as §1
# [5] = system: Escherichia coli; test: Antibacterial activity against 10^5 CFU/mL Escherichia coli MTCC 739 after 24 hrs by agar streak dilution method; format: functional; settings: MTCC 739, 24 h; outline: as §1
# [6] = system: Aspergillus clavatus; test: Antifungal activity against 10^5 CFU/mL Aspergillus clavatus MTCC 1323 after 48 hrs by agar streak dilution method; format: functional; settings: MTCC 1323, 48 h; outline: as §3
# [7] = system: Candida albicans; test: Antifungal activity against 10^5 CFU/mL Candida albicans MTCC 183 after 48 hrs by agar streak dilution method; format: functional; settings: MTCC 183, 48 h; outline: as §3
# [8] = system: Proteus vulgaris; test: Antibacterial activity against 10^5 CFU/mL Proteus vulgaris MTCC 1771 after 24 hrs by disc diffusion technique; format: functional; outline: as §2
# [9] = system: Bacillus cereus; test: Antibacterial activity against 10^5 CFU/mL Bacillus cereus MTCC 619 after 24 hrs by disc diffusion technique; format: functional; outline: as §2
# [10] = system: Escherichia coli; test: Antibacterial activity against 10^5 CFU/mL Escherichia coli MTCC 739 after 24 hrs by disc diffusion technique; format: functional; outline: as §2
# [11] = system: Staphylococcus aureus; test: Antibacterial activity against 10^5 CFU/mL Staphylococcus aureus MTCC 96 after 24 hrs by disc diffusion technique; format: functional; outline: as §2
# [12] = system: Candida albicans; test: Antifungal activity against 10^5 CFU/mL Candida albicans MTCC 183 after 48 hrs by disc diffusion technique; format: functional
# [13] = system: Salmonella typhi; test: Antibacterial activity against 10^5 CFU/mL Salmonella typhi MTCC 733 after 24 hrs by agar streak dilution method; format: functional, Salmonella enterica subsp. enterica serovar Typhi; settings: Salmonella enterica, MTCC 733, 24 h
# [14] = system: DU-145; test: Cytotoxicity against […] human DU145 cells after 48 hrs by SRB assay; format: functional; settings: DU-145, 48 h
# Outline: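 SRB assay in DU-145 cells grown in RPMI 1640 with 10% FBS and 2 mM L-glutamine. Cells were plated and held 24 h before addition of four 10-fold concentrations. After 48 h, cells were TCA-fixed, stained with 0.4% SRB and read at 540 nm. GI50, TGI and LC50 were derived against time-zero and control wells; each value is the mean of three experiments.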
# [15] = system: Klebsiella pneumoniae; test: Antibacterial activity against 10^5 CFU/mL Klebsiella pneumoniae MTCC 109 after 24 hrs by disc diffusion technique; format: functional; outline: as §2
# [16] = system: Klebsiella pneumoniae; test: Antibacterial activity against 10^5 CFU/mL Klebsiella pneumoniae MTCC 109 after 24 hrs by agar streak dilution method; format: functional; settings: MTCC 109, 24 h; outline: as §1
# [17] = system: Aspergillus niger; test: Antifungal activity against 10^5 CFU/mL Aspergillus niger MTCC 282 after 48 hrs by agar streak dilution method; format: functional; settings: MTCC 282, 48 h; outline: as §3
# [18] = system: Aspergillus fumigatus; test: Antifungal activity against 10^5 CFU/mL Aspergillus fumigatus MTCC 343 after 48 hrs by disc diffusion technique; format: functional
# [19] = system: Aspergillus clavatus; test: Antifungal activity against 10^5 CFU/mL Aspergillus clavatus MTCC 1323 after 48 hrs by disc diffusion technique; format: functional
# [20] = system: Bacillus cereus; test: Antibacterial activity against 10^5 CFU/mL Bacillus cereus MTCC 619 after 24 hrs by agar streak dilution method; format: functional; settings: MTCC 619, 24 h; outline: as §1
# [21] = system: Salmonella typhi; test: Antibacterial activity against 10^5 CFU/mL Salmonella typhi MTCC 733 after 24 hrs by disc diffusion technique; format: functional, Salmonella enterica subsp. enterica serovar Typhi
# Outline: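 Disc diffusion. Mueller-Hinton agar autoclaved 120 °C 30 min, poured 5 mm deep. Surface swabbed with 10⁵ CFU/mL suspension […]. 6.25 mm filter-paper discs soaked in compound in DMSO; DMSO-only disc as blank. Incubated 37 ± 1 °C, 24 h for bacteria or 48 h for fungi. Ciprofloxacin and ketoconazole discs as reference drugs. Inhibition zone measured in mm.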
# [22] = system: Staphylococcus aureus; test: Antibacterial activity against 10^5 CFU/mL Staphylococcus aureus MTCC 96 after 24 hrs by agar streak dilution method; format: functional; settings: MTCC 96, 24 h; outline: as §1
# [23] = system: Proteus vulgaris; test: Antibacterial activity against 10^5 CFU/mL Proteus vulgaris MTCC 1771 after 24 hrs by agar streak dilution method; format: functional; settings: MTCC 1771, 24 h; outline: as §1
# [24] = system: Pseudomonas aeruginosa; test: Antibacterial activity against 10^5 CFU/mL Pseudomonas aeruginosa MTCC 741 after 24 hrs by disc diffusion technique; format: functional; outline: as §2
# [25] = system: Aspergillus niger; test: Antifungal activity against 10^5 CFU/mL Aspergillus niger MTCC 282 after 48 hrs by disc diffusion technique; format: functional
compound,measurement,setting,value
N#Cc1ccc(Nc2nc(Oc3ccnc4ccccc34)nc(N3CCC(Cc4ccccc4)CC3)n2)cc1C(F)(F)F,MIC,[1],100 µg/mL
same,inhibition zone (IZ),[2],14 mm
same,MIC,[3],100 µg/mL
same,MIC,[4],100 µg/mL
same,MIC,[5],100 µg/mL
same,MIC,[6],100 µg/mL
same,MIC,[7],100 µg/mL
same,inhibition zone (IZ),[8],17 mm
same,inhibition zone (IZ),[9],22 mm
same,inhibition zone (IZ),[10],14 mm
same,inhibition zone (IZ),[11],24 mm
same,inhibition zone (IZ),[12],15 mm
same,MIC,[13],100 µg/mL
same,GI50,[14],> 100 µM
same,LC50 (concentration giving 50% net cell kill relative to time zero),[14],> 100 µM
same,TGI,[14],> 100 µM
same,inhibition zone (IZ),[15],16 mm
same,MIC,[16],100 µg/mL
same,MIC,[17],100 µg/mL
same,inhibition zone (IZ),[18],<10 mm
same,inhibition zone (IZ),[19],14 mm
same,MIC,[20],50 µg/mL
same,inhibition zone (IZ),[21],16 mm
same,MIC,[22],100 µg/mL
same,MIC,[23],100 µg/mL
same,inhibition zone (IZ),[24],19 mm
same,inhibition zone (IZ),[25],<10 mm
CN1CCN(c2nc(Nc3ccc(C#N)c(C(F)(F)F)c3)nc(Oc3ccnc4ccccc34)n2)CC1,MIC,[1],100 µg/mL
same,inhibition zone (IZ),[2],11 mm
same,MIC,[3],100 µg/mL
same,MIC,[4],100 µg/mL
same,MIC,[5],100 µg/mL
same,MIC,[6],100 µg/mL
same,MIC,[7],100 µg/mL
same,inhibition zone (IZ),[8],<10 mm
same,inhibition zone (IZ),[9],<10 mm
same,inhibition zone (IZ),[10],<10 mm
same,inhibition zone (IZ),[11],<10 mm
same,inhibition zone (IZ),[12],<10 mm
same,MIC,[13],100 µg/mL
same,GI50,[14],51.2 µM
same,LC50 (concentration giving 50% net cell kill relative to time zero),[14],> 100 µM
same,TGI,[14],> 100 µM
same,inhibition zone (IZ),[15],<10 mm
same,MIC,[16],100 µg/mL
same,MIC,[17],100 µg/mL
same,inhibition zone (IZ),[18],<10 mm
same,inhibition zone (IZ),[19],<10 mm
same,MIC,[20],100 µg/mL
same,inhibition zone (IZ),[21],13 mm
same,MIC,[22],100 µg/mL
same,MIC,[23],100 µg/mL
same,inhibition zone (IZ),[24],14 mm
same,inhibition zone (IZ),[25],<10 mm
CC(C)N1CCN(c2nc(Nc3ccc(C#N)c(C(F)(F)F)c3)nc(Oc3ccnc4ccccc34)n2)CC1,MIC,[1],25 µg/mL
same,inhibition zone (IZ),[2],21 mm
same,MIC,[3],100 µg/mL
same,MIC,[4],50 µg/mL
same,MIC,[5],50 µg/mL
same,MIC,[6],100 µg/mL
same,MIC,[7],100 µg/mL
same,inhibition zone (IZ),[8],21 mm
same,inhibition zone (IZ),[9],22 mm
same,inhibition zone (IZ),[10],22 mm
same,inhibition zone (IZ),[11],23 mm
same,inhibition zone (IZ),[12],18 mm
same,MIC,[13],100 µg/mL
same,GI50,[14],> 100 µM
same,LC50 (concentration giving 50% net cell kill relative to time zero),[14],> 100 µM
same,TGI,[14],> 100 µM
same,inhibition zone (IZ),[15],21 mm
same,MIC,[16],100 µg/mL
same,MIC,[17],100 µg/mL
same,inhibition zone (IZ),[18],17 mm
same,inhibition zone (IZ),[19],17 mm
same,MIC,[20],50 µg/mL
same,inhibition zone (IZ),[21],21 mm
same,MIC,[22],50 µg/mL
same,MIC,[23],100 µg/mL
same,inhibition zone (IZ),[24],22 mm
same,inhibition zone (IZ),[25],<10 mm
